Source: ChEMBL document CHEMBL4270628, “Design, synthesis, and evaluation of cystargolide-based β-lactones as potent proteasome inhibitors” (Eur J Med Chem, 2018)
Activity calls are given as the source filed them. No cut-off for these calls is given here.

Key:
[1] = molecular target: T1, Proteasome Macropain subunit MB1 (Homo sapiens) (UniProt P28074); assay: Inhibition of 20S proteasome beta5 subunit in human MCF7 cells using Suc-LLVY-AMC as substrate pretreated for 1 hr followed by compound washout and cell lysis prior to substrate addition measured after 1 hr by fluorescence assay; type: cell-based
T1 sequence (whole entry): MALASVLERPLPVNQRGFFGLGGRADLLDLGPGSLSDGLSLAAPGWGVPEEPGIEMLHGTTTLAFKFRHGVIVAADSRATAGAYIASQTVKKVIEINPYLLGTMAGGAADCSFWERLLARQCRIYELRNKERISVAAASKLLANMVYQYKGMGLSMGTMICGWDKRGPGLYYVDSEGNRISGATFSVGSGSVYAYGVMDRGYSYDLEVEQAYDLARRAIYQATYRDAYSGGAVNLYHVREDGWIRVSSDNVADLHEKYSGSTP
How it was run: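 Adherent MCF7 (500,000 cells/mL, overnight, ~100% confluent) dosed 1 h at 37 °C, 5% CO₂; washed twice with PBS, lysed in HEPES/Triton buffer on ice 1 h; 15 min at 37 °C, then 100 μM Suc-LLVY-AMC 1 h at 37 °C; ex 360/em 480 nm. IC50 from best three of four biological replicates per concentration.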

[2] = molecular target: T2, Proteasome Macropain subunit MB1 (Homo sapiens, UniProt P28074); assay: Inhibition of 20S proteasome beta5 subunit in human Jurkat cell lysate using Suc-LLVY-AMC as substrate pretreated for 30 mins followed by substrate addition and measured after 60 mins by fluorescence assay
T2 sequence (P28074 whole entry): T1 sequence (whole entry)
How it was run: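 Lysate was preincubated with compound 30 min at 37 °C. 100 μM substrate solution was added: Suc-LLVY-AMC for β5, Suc-RLR-AMC for β2. IC50 by nonlinear regression, ±SD.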

MCF7 = assay: Cytotoxicity against human MCF7 cells after 48 hrs by MTT assay; type: functional, cell-based; settings: MCF7, 48 h
How it was run: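 MCF7 cells plated at 4*10⁴ cells/mL and left overnight to adhere, then exposed to a concentration series for 48 h, with DMSO vehicle, untreated cells, and 100 μM phenylarsine oxide as controls. MTT (5 mg/mL stock in PBS) was added for 2 h at 37 °C. Formazan was dissolved in DMSO and OD read at 490 nm. The best three of quadruplicate wells were used; IC50 from nonlinear regression on normalized data, ±SD.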

RPMI-8226 = assay: Cytotoxicity against human RPMI8226 cells after 48 hrs by MTT assay; type: functional, cell-based; settings: RPMI-8226, 48 h
How it was run: (§1)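 MTT viability after 48 h exposure to a concentration series; MDA-MB-231 seeded at 4*10⁴ cells/mL and adhered overnight, RPMI 8226 at 4*10⁵ cells/mL and dosed immediately. MTT (5 mg/mL in PBS) added, 2 h at 37 °C; formazan dissolved in DMSO (MDA-MB-231) or DMF/SDS pH<4 (RPMI 8226); OD 490 nm.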

MDA-MB-231 = assay: Cytotoxicity against human MDA-MB-231 cells after 48 hrs by MTT assay; type: functional, cell-based; settings: MDA-MB-231, 48 h; how it was run: as §1
[3] = Inhibition of yeast 20S proteasome beta5 subunit using Suc-LLVY-AMC as substrate pretreated for 30 mins followed by substrate addition and measured after 60 mins by fluorescence assay; parameters: species or system Saccharomyces cerevisiae
How it was run: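 Purified yeast 20S proteasome at 8 μg/mL preincubated with compound 30 min at 37 °C; then 100 μM Suc-LLVY-AMC for 60 min at 37 °C; cleaved-AMC fluorescence ex 360/em 480 nm. IC50 by nonlinear regression on normalized data, confirmed in at least technical triplicate, reported ± SD.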

[4] = molecular target: T3, Proteasome subunit beta type-1 (Saccharomyces cerevisiae (strain ATCC 204508 / S288c) (Baker's yeast), UniProt P38624); assay: Inhibition of yeast 20S proteasome beta1 subunit using fluorescent substrate pretreated for 30 mins followed by substrate addition and measured after 60 mins by fluorescence assay
T3 sequence (P38624 whole entry): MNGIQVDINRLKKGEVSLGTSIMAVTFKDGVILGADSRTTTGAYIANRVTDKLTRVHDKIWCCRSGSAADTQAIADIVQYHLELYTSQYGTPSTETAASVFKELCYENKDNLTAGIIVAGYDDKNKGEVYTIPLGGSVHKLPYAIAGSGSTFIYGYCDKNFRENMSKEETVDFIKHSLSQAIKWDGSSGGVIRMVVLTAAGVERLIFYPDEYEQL

[5] = molecular target: T4, Proteasome subunit beta type-2 (Saccharomyces cerevisiae (strain ATCC 204508 / S288c) (Baker's yeast), UniProt P25043); assay: Inhibition of yeast 20S proteasome beta2 subunit using SUC-RLR-AMC as substrate pretreated for 30 mins followed by substrate addition and measured after 60 mins by fluorescence assay
T4 sequence (P25043 whole entry): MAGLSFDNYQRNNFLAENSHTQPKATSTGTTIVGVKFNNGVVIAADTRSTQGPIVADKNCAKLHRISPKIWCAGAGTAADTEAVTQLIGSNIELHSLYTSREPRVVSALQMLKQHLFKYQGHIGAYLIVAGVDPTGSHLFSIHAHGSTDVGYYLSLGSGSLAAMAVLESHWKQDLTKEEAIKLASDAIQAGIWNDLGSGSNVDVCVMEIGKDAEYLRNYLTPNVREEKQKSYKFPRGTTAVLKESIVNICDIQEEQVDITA
How it was run: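 Fluorogenic substrate was then added (100 μM Suc-RLR-AMC solution for β2) and incubated 60 min at 37 °C; cleavage read at ex 360/em 480 nm. IC50 from nonlinear regression on normalized data, ±SD.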

[6] = molecular target: T5, Proteasome subunit beta type-8 (Homo sapiens, UniProt P28062); assay: Inhibition of human immunoproteasome beta5 subunit using Suc-LLVY-AMC as substrate pretreated for 30 mins followed by substrate addition and measured after 60 mins by fluorescence assay
T5 sequence (P28062 whole entry): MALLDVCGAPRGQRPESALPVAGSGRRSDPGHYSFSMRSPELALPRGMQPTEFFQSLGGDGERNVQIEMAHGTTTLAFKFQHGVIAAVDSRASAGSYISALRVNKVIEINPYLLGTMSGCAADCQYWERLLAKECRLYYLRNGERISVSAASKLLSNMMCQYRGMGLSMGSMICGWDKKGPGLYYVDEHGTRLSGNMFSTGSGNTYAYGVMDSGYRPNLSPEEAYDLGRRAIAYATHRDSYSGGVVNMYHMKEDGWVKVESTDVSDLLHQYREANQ

SMILES | inhibition [1] | IC50 [2] | IC50 (MCF7) | IC50 (RPMI-8226) | IC50 (MDA-MB-231) | IC50 [3] | IC50 [4] | IC50 [5] | IC50 [6]
CC[C@H](C)[C@@H]1C(=O)O[C@H]1C(=O)N[C@H](C(=O)N[C@H](C(=O)OCc1ccccc1)C(C)C)C(C)(C)C | Active | 22.8 nM | 2290 nM | 748 nM | 699 nM |  |  |  | 
CC[C@H](C)[C@@H]1C(=O)O[C@H]1C(=O)N[C@H](C(=O)N[C@H](C(=O)OCc1ccccc1)C(C)(C)C)C(C)C | inactive | 9.8 nM | 1140 nM | 1750 nM | 1910 nM |  |  |  | 
CC[C@H](C)[C@@H]1C(=O)O[C@H]1C(=O)N[C@H](C(=O)N[C@H](C(=O)OCc1ccc(OC)cc1)C(C)C)C(C)C |  | 10.2 nM | 854 nM | 114 nM | 280 nM |  |  |  | 
CC(C)C[C@@H]1C(=O)O[C@H]1C(=O)N[C@H](C(=O)N[C@H](C(=O)OCc1ccccc1)C(C)C)C(C)C | inactive | 19.7 nM | 55300 nM | 33500 nM | 30300 nM |  |  |  | 
CC(C)[C@H](NC(=O)[C@@H]1OC(=O)[C@H]1C1CCCC1)C(=O)N[C@H](C(=O)OCc1ccccc1)C(C)C | inactive | 12.9 nM | 50600 nM | 2350 nM | 28200 nM |  |  |  | 
CC[C@H](C)[C@@H]1C(=O)O[C@H]1C(=O)N[C@H](C(=O)N[C@H](C(=O)OCC1CCCCC1)C(C)C)C(C)C |  | 18.7 nM | 4620 nM | 303 nM | 3220 nM |  |  |  | 
CC[C@H](C)[C@@H]1C(=O)O[C@H]1C(=O)N[C@@H](COCc1ccccc1)C(=O)N[C@H](C(=O)OCc1ccccc1)C(C)C | Active | 7.7 nM | 3450 nM | 1710 nM | 2860 nM |  |  |  | 
CC[C@H](C)[C@@H]1C(=O)O[C@H]1C(=O)N[C@H](C(=O)N[C@H](C(=O)OC)C(C)C)C(C)C |  | 15.9 nM | 427 nM | 268 nM | 312 nM |  |  |  | 
CC[C@H](C)[C@@H]1C(=O)O[C@H]1C(=O)N[C@H](C(=O)N[C@H](C(=O)NCc1ccccc1)C(C)C)C(C)C |  | 3.6 nM | 892 nM | 320 nM | 885 nM | 5.4 nM | 1380 nM | 2920 nM | 
C=CCCOC(=O)[C@@H](NC(=O)[C@@H](NC(=O)[C@@H]1OC(=O)[C@H]1[C@@H](C)CC)C(C)C)C(C)C |  | 6.6 nM | 523 nM | 272 nM | 341 nM |  |  |  | 
C=CCOC(=O)[C@@H](NC(=O)[C@@H](NC(=O)[C@@H]1OC(=O)[C@H]1[C@@H](C)CC)C(C)C)C(C)C |  | 9.4 nM | 353 nM | 88 nM | 275 nM | 19.5 nM | 779 nM | > 10000 nM | 41.2 nM
CC(C)[C@H](NC(=O)[C@@H]1OC(=O)[C@H]1C1CC1)C(=O)N[C@H](C(=O)OCc1ccccc1)C(C)C | inactive | 7.6 nM | > 100000 nM | 73900 nM | > 100000 nM |  |  |  | 
CC(C)[C@H](NC(=O)[C@@H]1OC(=O)[C@H]1C1CCC1)C(=O)N[C@H](C(=O)OCc1ccccc1)C(C)C | inactive | 13.2 nM | > 50000 nM | 37200 nM | > 50000 nM |  |  |  | 
CC[C@H](C)[C@@H]1C(=O)O[C@H]1C(=O)N[C@@H](Cc1ccccc1)C(=O)N[C@@H](Cc1ccccc1)C(=O)OCc1ccccc1 |  | 11.6 nM | 6250 nM | 1180 nM | 5210 nM |  |  |  | 
CC[C@H](C)[C@@H]1C(=O)O[C@H]1C(=O)N[C@H](C(=O)N[C@H](C(=O)OCc1ccc(Cl)cc1)C(C)C)C(C)C |  | 8.2 nM | 918 nM | 85 nM | 312 nM |  |  |  | 
CC[C@H](C)[C@@H]1C(=O)O[C@H]1C(=O)N[C@H](C(=O)N[C@H](C(=O)OCc1ccccc1)C(C)(C)C)C(C)(C)C |  | 35.9 nM | 1900 nM | 1220 nM | 673 nM |  |  |  | 
CC[C@H](C)[C@@H]1C(=O)O[C@H]1C(=O)N[C@H](C(=O)N[C@@H](CC(C)C)C(=O)OCc1ccccc1)C(C)C | Active | 7.7 nM | 332 nM | 286 nM | 219 nM |  |  |  | 
CC[C@H](C)[C@@H]1C(=O)O[C@H]1C(=O)N[C@H](C(=O)N[C@@H](Cc1ccccc1)C(=O)OCc1ccccc1)C(C)C |  | 5.7 nM | 2750 nM | 1100 nM | 3350 nM |  |  |  | 
CC[C@H](C)[C@@H]1C(=O)O[C@H]1C(=O)N[C@@H](CC(C)C)C(=O)N[C@H](C(=O)OCc1ccccc1)C(C)C | Active | 5 nM | 2460 nM | 2240 nM | 1450 nM |  |  |  | 
CC[C@H](C)[C@@H]1C(=O)O[C@H]1C(=O)NCC(=O)N[C@H](C(=O)OCc1ccccc1)C(C)C | Active | 2.7 nM | 2080 nM | 762 nM | 678 nM |  |  |  | 
CC[C@H](C)[C@@H]1C(=O)O[C@H]1C(=O)N[C@H](C(=O)N[C@H](C(=O)OCC(C)C)C(C)C)C(C)C |  | 8.8 nM | 664 nM | 95 nM | 317 nM |  |  |  | 
CC[C@H](C)[C@@H]1C(=O)O[C@H]1C(=O)N[C@@H](Cc1ccccc1)C(=O)N[C@H](C(=O)OCc1ccccc1)C(C)C | Active | 7.8 nM | 6940 nM | 2610 nM | 3760 nM |  |  |  | 
CC(C)C[C@H](NC(=O)[C@H](CCc1ccccc1)NC(=O)CN1CCOCC1)C(=O)N[C@@H](Cc1ccccc1)C(=O)N[C@@H](CC(C)C)C(=O)[C@@]1(C)CO1 [CARFILZOMIB] |  |  | 4.1 nM | 6.7 nM | 4.4 nM |  | > 1000 nM | > 1000 nM | 
